Activity calls are given as the source filed them. The rule behind the calls is not given here.
Tests used:
[1] = Cytotoxicity against CD-1 mouse macrophages at 10 uM; assay type: cell-based; settings: macrophage
[2] = Antiinflammatory activity in CD-1 mouse Macrophage assessed as inhibition of IFN-gamma induced NO production after 48 hrs by Griess reaction; assay type: functional, cell-based
[3] = target: NAD(P)H dehydrogenase [quinone] 1 (Mus musculus) (UniProt Q64669); test: Induction of NQO1 activity in mouse Hepa-1c1c7 cells after 48 hrs; assay type: cell-based
Chain of NAD(P)H dehydrogenase [quinone] 1 (Mus musculus) (Q64669 whole entry): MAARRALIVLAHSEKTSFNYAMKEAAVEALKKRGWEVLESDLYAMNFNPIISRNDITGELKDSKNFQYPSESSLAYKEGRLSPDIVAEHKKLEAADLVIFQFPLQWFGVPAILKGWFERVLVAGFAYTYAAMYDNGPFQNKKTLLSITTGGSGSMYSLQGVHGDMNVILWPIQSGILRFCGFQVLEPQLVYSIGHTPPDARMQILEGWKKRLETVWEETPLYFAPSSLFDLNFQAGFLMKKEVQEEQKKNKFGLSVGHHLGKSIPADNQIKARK

RAW264.7 [4] = test: Antiinflammatory activity in mouse RAW264.7 cells assessed as inhibition of IFN-gamma induced NO production after 24 hrs by Griess reaction; assay type: functional, cell-based
Procedure, shortened: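 RAW 264.7 cells exposed to serial concentrations of compound together with IFN-γ (10 ng/mL) for 24 h; NO in supernatants quantified by Griess reaction. IC50 tested over 0.1 pM to 10 μM in 10-fold steps; values averaged from two separate experiments.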

RAW264.7 [5] = test: Induction of HO-1 expression in mouse RAW264.7 cells at 10 nM after 6 hrs by Western blotting; assay type: functional, cell-based
Procedure, shortened: (§1)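 RAW 264.7 macrophages were exposed to compound at 10–100 nM for 6 h. HO-1 protein was detected by Western blot of total cell lysates.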

RAW264.7 [6] = test: Induction of HO-1 expression in mouse RAW264.7 cells at 100 nM after 6 hrs by Western blotting; assay type: functional, cell-based; procedure, shortened: as §1
RAW264.7 [7] = test: Induction of HO-1 expression in mouse RAW264.7 cells at 300 nM after 6 hrs by Western blotting; assay type: functional, cell-based
Procedure, shortened: (§2)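 RAW cells treated with compound for 6 h (30–300 nM range); HO-1 detected in total cell lysates by Western blot.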

RAW264.7 [8] = test: Induction of HO-1 expression in mouse RAW264.7 cells at 30 nM after 6 hrs by Western blotting; assay type: functional, cell-based; procedure, shortened: as §2
[9] = Mus musculus, CD-1, Macrophage, 48 h

SMILES | Activity [1] | IC50 (RAW264.7 [4]; Mus musculus, RAW264.7, 24 h) [nM] | other results
CC1(C)C(=O)C(C#N)=C[C@@]2(C)C3=CC(=O)C=C[C@@]3(C)CC[C@H]12 | Non-toxic |  | IC50 [2, 9]: 58 nM; CD [3]: 140 nM
CC1(C)C(=O)C(C#N)=C[C@@]2(C)C3=CC(=O)C(C#N)=C[C@@]3(C)CC[C@H]12 | Non-toxic |  | IC50 [2, 9]: 1.3 nM; CD [3]: 19 nM
CC1(C)C(=O)C(C#N)=C[C@@]2(C)C3=CC(=O)CC[C@@]3(C)CC[C@H]12 | Non-toxic |  | IC50 [2, 9]: 26 nM
C#C[C@]12C=C(C#N)C(=O)C=C1[C@@]1(C)C=C(C#N)C(=O)C(C)(C)[C@@H]1CC2 [listing 1 of 2 here] |  |  | IC50 (RAW264.7 [4]; raw264.7): 3 nM
CC1(C)C(=O)C(C#N)=C[C@]2(C)C3=CC(=O)C(C#N)=C[C@]3(C)CC[C@@H]12 [listing 1 of 2 here] |  |  | IC50 ([2]; macrophage): 14 nM
C#C[C@]12C=C(C#N)C(=O)C=C1[C@@]1(C)C=C(C#N)C(=O)C(C)(C)[C@@H]1CC2 [listing 2 of 2 here] |  |  | Activity (RAW264.7 [5]): Active; Activity (RAW264.7 [6]): Active; CD [3]: 2.7 nM
CC1(C)C(=O)C(C#N)=C[C@]2(C)C3=CC(=O)C(C#N)=C[C@]3(C#C[Si](C)(C)C)CC[C@@H]12 |  |  | Activity (RAW264.7 [5]): Active; Activity (RAW264.7 [6]): Active; CD [3]: 3 nM
CC1(C)C(=O)C(C#N)=C[C@]2(C)C3=CC(=O)C(C#N)=C[C@]3(C)CC[C@@H]12 [listing 2 of 2 here] |  |  | CD [3]: 150 nM
CC1(C)C(=O)C(C#N)=C[C@]2(C)C3=CC(=O)C=C[C@]3(C)CC[C@@H]12 |  |  | CD [3]: 170 nM
CC1(C)C(=O)C(C#N)=C[C@]2(C)C3=CC(=O)C(C#N)=C[C@]3(C#C[Si](C)(C)C(C)(C)C)CCC12 (mixture of isomers) |  | 80 | CD [3]: 150 nM
CC1(C)C(=O)C(C#N)=C[C@]2(C)C3=CC(=O)CCCC3(F)CC[C@@H]12 (mixture of isomers) |  | 360 | 
CC1(C)C(=O)C(C#N)=C[C@]2(C)C3=CC(=O)C(C#N)=C[C@]3(C#Cc3nccs3)CCC12 (mixture of isomers) |  | 10 | CD [3]: 35 nM; Activity (RAW264.7 [7]): Active; Activity (RAW264.7 [8]): Active
CC1(C)C(=O)C(C#N)=C[C@]2(C)C3=CC(=O)C(C(N)=O)=C[C@]3(C)CC[C@@H]12 (racemic) | Non-toxic |  | 
CC(=O)O[C@@H]1CCC=C2[C@@]3(C)C=C(C#N)C(=O)C(C)(C)[C@@H]3CC[C@]21C (racemic) | Non-toxic |  | 
CC1(C)C(=O)C(C#N)=C[C@]2(C)C3=CCC[C@@H](O)[C@]3(C)CC[C@@H]12 (racemic) | Non-toxic |  | 
CC1(C)C(=O)C(C#N)=C[C@]2(C)C3=CC(=O)C[C@@H](O)[C@]3(C)CC[C@@H]12 (racemic) | Non-toxic |  | 
COC(=O)C#C[C@]12C=C(C#N)C(=O)C=C1[C@@]1(C)C=C(C#N)C(=O)C(C)(C)[C@@H]1CC2 (racemic) |  | 20 | CD [3]: 85 nM; Activity (RAW264.7 [7]): Active; Activity (RAW264.7 [8]): Active
CC1(C)C(=O)C(C#N)=C[C@]2(C)C3=CC(=O)CC[C@]3(CO)CC[C@@H]12 (racemic) |  | 350 | 
CC1(C)C(=O)C(C#N)=C[C@]2(C)C3=CC(=O)CC[C@]3(CO[Si](C)(C)C(C)(C)C)CC[C@@H]12 (racemic) |  | 480 | 

SMILES | Activity [1] | IC50 (RAW264.7 [4]; Mus musculus, RAW264.7, 24 h) [nM] | other results
CC1(C)C(=O)C(C#N)=C[C@]2(C)C3=CC(=O)C(C#N)=C[C@]3(C#CC(=O)O)CC[C@@H]12 (racemic) |  | 100 | CD [3]: 150 nM
C#CC#C[C@]12C=C(C#N)C(=O)C=C1[C@@]1(C)C=C(C#N)C(=O)C(C)(C)[C@@H]1CC2 (racemic) |  | 3 | Activity (RAW264.7 [7]): Active; Activity (RAW264.7 [8]): Active
CC1(C)C(=O)C(C#N)=C[C@]2(C)C3=CC(=O)CC[C@]3(C=O)CC[C@@H]12 (racemic) |  | 83 | 
CC(C)(C)OC(=O)NC[C@]12CCC(=O)C=C1[C@@]1(C)C=C(C#N)C(=O)C(C)(C)[C@@H]1CC2 (racemic) |  | 64 | 
CC1(C)C(=O)C(C(=O)O)=C[C@]2(C)C3=CC(=O)C(C#N)=C[C@]3(C)CC[C@@H]12 (racemic) | Non-toxic |  | IC50 [2, 9]: > 600 nM
CC1(C)C(=O)C(C#N)=C[C@]2(C)C3=CC(=O)CC[C@]3(C#N)CC[C@@H]12 (racemic) |  | 64 | 
COC(=O)C1=C[C@]2(C)C3=CC(=O)C(C#N)=C[C@]3(C)CC[C@H]2C(C)(C)C1=O (racemic) | Non-toxic |  | IC50 [2, 9]: > 60 nM
CC(=O)OC[C@]12CCC(=O)C=C1[C@@]1(C)C=C(C#N)C(=O)C(C)(C)[C@@H]1CC2 (racemic) |  | 85 | 
CC1(C)C(=O)C(C#N)=C[C@]2(C)C3=CC(=O)CC[C@]3(C)CC[C@@H]12 (racemic) | Non-toxic | 57 | IC50 [2, 9]: 19 nM
COC(=O)[C@]12CCC(=O)C=C1[C@@]1(C)C=C(C#N)C(=O)C(C)(C)[C@@H]1CC2 (racemic) |  | 290 | 
CC1(C)C(=O)C(C#N)=C[C@]2(C)C3=CC(=O)CC[C@]3(C(=O)OCOCC[Si](C)(C)C)CC[C@@H]12 (racemic) |  | 150 | 
CC1(C)C(=O)C(C#N)=C[C@]2(C)C3=CC(=O)CC[C@]3(C(=O)O)CC[C@@H]12 (racemic) |  | 83 | 
CC1(C)C(=O)C(C#N)=C[C@]2(C)C3=CC(=O)CC[C@]3(C(N)=O)CC[C@@H]12 (racemic) |  | > 10000 | 
COC[C@]12CCC(=O)C=C1[C@@]1(C)C=C(C#N)C(=O)C(C)(C)[C@@H]1CC2 (racemic) |  | 40 | 
CC1(C)C(=O)C(C#N)=C[C@]2(C)C3=CC(=O)CC[C@]3(CN)CC[C@@H]12 (racemic) |  | 240 | 
CC[C@]12CCC(=O)C=C1[C@@]1(C)C=C(C#N)C(=O)C(C)(C)[C@@H]1CC2 (racemic) |  | 80 | 
C#C[C@]12CCC(=O)C=C1[C@@]1(C)C=C(C#N)C(=O)C(C)(C)[C@@H]1CC2 (racemic) |  | 83 | 
CC1(C)C(=O)C(C#N)=C[C@]2(C)C3=CC(=O)C(C#N)=C[C@]3(C#N)CC[C@@H]12 (racemic) |  | 115 | 
CC1(C)C(=O)C(C#N)=C[C@]2(C)C3=CC(=O)C(C#N)=C[C@]3(C#Cc3nccn3COCC[Si](C)(C)C)CC[C@@H]12 (racemic) |  | 35 | Activity (RAW264.7 [8]): Active

SMILES | Activity [1] | IC50 (RAW264.7 [4]; Mus musculus, RAW264.7, 24 h) [nM] | other results
CC1(C)C(=O)C(C#N)=C[C@]2(C)C3=CC(=O)C(C#N)=C[C@]3(C#Cc3ncc[nH]3)CC[C@@H]12 (racemic) |  | 400 | 
Cc1csc(C#C[C@]23C=C(C#N)C(=O)C=C2[C@@]2(C)C=C(C#N)C(=O)C(C)(C)[C@@H]2CC3)n1 (racemic) |  | 20 | Activity (RAW264.7 [7]): Active; Activity (RAW264.7 [8]): Active
CC1(C)C(=O)C(C#N)=C[C@]2(C)C3=CC(=O)C(C#N)=C[C@]3(C#Cc3ccccc3)CC[C@@H]12 (racemic) |  | 50 | Activity (RAW264.7 [7]): Active; Activity (RAW264.7 [8]): Active
CC#C[C@]12C=C(C#N)C(=O)C=C1[C@@]1(C)C=C(C#N)C(=O)C(C)(C)[C@@H]1CC2 (racemic) |  | 5 | CD [3]: 7.5 nM
CCC#C[C@]12C=C(C#N)C(=O)C=C1[C@@]1(C)C=C(C#N)C(=O)C(C)(C)[C@@H]1CC2 (racemic) |  | 20 | 
CC1(C)C(=O)C(C#N)=C[C@]2(C)C3=CC(=O)C(C#N)=C[C@]3(C#C[Si](C)(C)C)CC[C@@H]12 (racemic) |  | 3 | 
CC[C@]12C=C(C#N)C(=O)C=C1[C@@]1(C)C=C(C#N)C(=O)C(C)(C)[C@@H]1CC2 (racemic) |  | 10 | CD [3]: 18 nM; Activity (RAW264.7 [8]): Active
C=C[C@]12C=C(C#N)C(=O)C=C1[C@@]1(C)C=C(C#N)C(=O)C(C)(C)[C@@H]1CC2 (racemic) |  | 10 | CD [3]: 30 nM; Activity (RAW264.7 [8]): Active
CC(=O)O[C@@H]1CC(=O)C=C2[C@@]3(C)C=C(C#N)C(=O)C(C)(C)[C@@H]3CC[C@]21C (racemic) | Non-toxic |  | 
CC1(C)C(=O)C(C#N)=C[C@]2(C)C3=CC(=O)C(C(=O)O)=C[C@]3(C)CC[C@@H]12 (racemic) | Non-toxic |  | 
COC(=O)C1=C[C@]2(C)CC[C@H]3C(C)(C)C(=O)C(C#N)=C[C@]3(C)C2=CC1=O (racemic) | Non-toxic |  | 
CC1(C)C(=O)C(C#N)=C[C@]2(C)C3=CC(=O)C(C#N)=C[C@]3(C)CC[C@@H]12 (racemic) | Non-toxic | 23 | IC50 ([2]; macrophage): 2.1 nM
CC1(C)C(=O)C(C#N)=C[C@]2(C)C3=CC(=O)C(C#N)=C[C@]3(C#CC#N)CC[C@@H]12 (racemic) |  | 4 | Activity (RAW264.7 [8]): Active
CC1(C)C(=O)C(C#N)=C[C@]2(C)C3=CC(=O)C=C[C@]3(C)CC[C@@H]12 (racemic) [listing 1 of 2 here] | Non-toxic | 87 | 
CC1(C)C(=O)C(C#N)=C[C@]2(C)C3=CC(=O)C=C[C@]3(C)CC[C@@H]12 (racemic) [listing 2 of 2 here] |  |  | CD [3]: 160 nM
COC(=O)[C@]12CCC(C)(C)C[C@H]1[C@H]1C(=O)C=C3[C@@]4(C)C=C(C#N)C(=O)C(C)(C)[C@@H]4CC[C@@]3(C)[C@]1(C)CC2 [BARDOXOLONE METHYL] | Non-toxic |  | IC50 [2, 9]: 0.2 nM
C[C@@H]1C[C@H]2[C@@H]3CCC4=CC(=O)C=C[C@]4(C)[C@@]3(F)[C@@H](O)C[C@]2(C)[C@@]1(O)C(=O)CO [DEXAMETHASONE] |  | 20 | 
C[C@]12CCC(=O)C=C1CC[C@@H]1[C@@H]2[C@@H](O)C[C@@]2(C)[C@H]1CC[C@]2(O)C(=O)CO [HYDROCORTISONE] | Non-toxic | 61 | IC50 [2, 9]: 10 nM

— ChEMBL document CHEMBL1759862, “Tricyclic compounds containing nonenolizable cyano enones. A novel class of highly potent anti-inflammatory and cytoprotective agents” (J Med Chem, 2011)
